Screening data deposited in PubChem by Broad Institute.
Only some compounds are listed: those with a hit (about 4% of all), similar ones and a draw of the others.
C2C12 statin – suppressors of statin myotoxicity in C2C12 myotubes, primary screen, cell-based, single point, plate reader. hit rate 0.78% among 330,000. rescue of ATP level, % at 7.49 µM. C2C12 myotubes + simvastatin, ATP luminescence, 48 h; scaled: DMSO 0, geranylgeraniol control 100. AID 602340, 2012;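 active = mean ATP rescue above about 67%, or every replicate alone reaching that limit, limit read from the data, passing the limit was not always enough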;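 note: myotubes were challenged with 10 µM simvastatin during compound exposure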
SIRT5 inh – SIRT5 desuccinylase inhibitors, primary screen, biochemical, fluorescence imaging, single point, set 5; Purified SirT5, succinyl-peptide AMC, trypsin-coupled fluorescence; AID 652115, 2013; inhibition, % at 15 µM; NAD-dependent protein deacylase sirtuin-5, mitochondrial (Homo sapiens), Q9NXA8; hit rate 1.1% among 330,000; in the data active = inhibition above about 15%
Target sequence (Q9NXA8 whole entry, looked up): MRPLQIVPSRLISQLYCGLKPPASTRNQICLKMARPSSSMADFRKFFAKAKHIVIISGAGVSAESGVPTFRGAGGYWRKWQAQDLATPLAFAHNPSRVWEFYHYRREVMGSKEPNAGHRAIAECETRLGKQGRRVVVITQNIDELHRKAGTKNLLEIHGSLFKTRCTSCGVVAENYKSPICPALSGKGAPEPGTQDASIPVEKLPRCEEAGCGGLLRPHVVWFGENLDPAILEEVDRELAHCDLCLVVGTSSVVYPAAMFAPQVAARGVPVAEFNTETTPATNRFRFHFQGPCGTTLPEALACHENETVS
FN deposit inh – inhibitors of fibronectin matrix deposition, primary screen, AH1F cells, Alexa488-fibronectin fluorescence, plate reader. AH1F fibroblasts, overnight. inhibition, % at 12.6 µM. hit rate 0.086% among 350,000;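 active = mean inhibition across replicates of 30% or more, regardless of how many single replicates reach that level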;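 note: positive control wells lacked labelled fibronectin entirely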
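Material: AH1F fibroblasts assembling fluorescent fibronectin matrix; amount: 10000 AH1F cells/well; medium: DMEM, 2% serum; reagent: Alexa488-fibronectin, 24 nM final in well; dosing: single compound dose, delivered by pin transfer; incubation: 1 h adhesion, overnight exposure; detection: fluorescence after three HBSS washes, excitation 485 nm, emission 525 nm; measure: fibronectin deposition inhibition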
FGF22 binding – binders of human FGF22 protein, primary screen, FGF22 synaptogenesis inhibitor project, biophysical, thermal shift, single point. recombinant FGF22 thermal shift, SYPRO orange fluorescence; percent of sucrose octasulfate shift, DMSO zero. hit rate 1.5% among 340,000. activity (Tm shift, normalised), % at 9.99 µM. Fibroblast growth factor 22 (Homo sapiens), Q9HCT0;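 active = mean Tm shift, scaled 0 neutral to 100 positive control, at about 1.3% or above, every replicate too, limit read from the data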
Target sequence (Q9HCT0 whole entry, looked up): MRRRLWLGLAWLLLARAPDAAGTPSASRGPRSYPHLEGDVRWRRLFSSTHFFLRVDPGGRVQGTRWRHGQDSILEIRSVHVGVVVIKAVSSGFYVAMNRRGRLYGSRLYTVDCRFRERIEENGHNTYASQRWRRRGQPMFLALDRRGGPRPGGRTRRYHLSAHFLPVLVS
rRNA inh HTS – reduced GFP signal of wild-type E. coli, primary screen, bacterial rRNA inhibitor project, GFP/RFP fluorescence, OD600, single point; E. coli WT GFP vs humanized-ribosome RFP mutants, 24 h; hits give low values; DMSO median 0, no signal -100; hit rate 1.6% among 350,000; GFP signal change (wild-type ribosome), % (no concentration beside the values); AID 720706, 2013;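 active = significant combined selectivity score with lowered wild-type GFP, culture density cut under 30%, mutant RFP and density less affected; inactive = any of these conditions unmet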
E-selectin induc – E-selectin induction in HUVECs, primary screen, imaging, HUVEC, immunofluorescence imaging, single point; P16581; normalized: neutral wells 0, TNF-alpha wells 100; AID 686992, 2013; hit rate 0.37% among 260,000; activation, % at 7.58 µM;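 active = mean E-selectin-positive cell signal at least 10% of the positive control, reached in at least 60% of replicates, without over 20% cell loss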
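Material: HUVEC primary endothelial cells; Amount: 3,000 cells per well; Dosing: single concentration; Medium: EGM-2 growth medium on 0.1% gelatin-coated wells; Read-out basis: percent E-selectin-positive cells; Signal: immunofluorescence imaging; Control set: TNF-alpha, DMSO.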
* = called active by the depositor; x = not tested or not shown.

SMILES	C2C12 statin	SIRT5 inh	FN deposit inh	FGF22 binding	rRNA inh HTS	E-selectin induc
CCNC(=O)[C@@H]1[C@@H](CO)[C@@H]2Cn3c(ccc(C4=CCCCC4)c3=O)[C@@H]2N1Cc1ccccc1	-4	-3	x	0	-2	0
COc1ccc(C(CNC(=O)c2cccc(S(=O)(=O)N3CCCCC3)c2)N2CCCC2)cc1 (centres undefined)	-24	24*	12	0	5	-1
Cc1ccc(C2=C/C(=C/c3cccnc3)C(=O)O2)c(C)c1	x	-2	-1	44*	3	x
COC(=O)c1sc(-c2ccccc2)cc1NC(=O)C1CC1	x	-9	-4	41	-27*	7
Cc1ccc(S(=O)(=O)Nc2ccc3c(c2)CC(=O)N([C@@H](C)CO)C[C@@H](C)[C@@H](CN(C)Cc2ccncc2)O3)cc1	-10	-6	x	0	0	2
COc1ccccc1NC(=O)NCC(=O)Nc1ccc(F)c(F)c1	9	x	x	x	x	x
COc1cc(NC(=O)CN(C)S(=O)(=O)c2ccc(C)cc2)cc(OC)c1	x	x	-7	x	x	x
O=C(Nc1ccc([N+](=O)[O-])cc1)c1ccccc1F	x	1	14	0	11	x
CO[C@H]1CN(C)C(=O)c2cc(NC(=O)Nc3ccccc3)ccc2OC[C@@H](C)N(C(=O)CN(C)C)C[C@H]1C	-9	-3	2	0	0	0
O=[N+]([O-])c1ccccc1CN1CCN(Cc2ccccn2)CC1	x	3	3	43*	20	x
COCCn1c(SCC(=O)N2CCC(C)CC2)nc2c(c1=O)SCC2	-7	25*	-1	1	2	1
CCOC(=O)Cc1nnc(NC(=O)COc2ccc(OC)cc2)s1	130*	x	x	x	x	x
CS(=O)(=O)N(CC(=O)NCC1CCCO1)c1cccc([N+](=O)[O-])c1 (centres undefined)	x	-1	-1	43*	11	x
C[C@@H]1CN([C@@H](C)CO)C(=O)c2cc(NC(=O)NC3CCCCC3)ccc2O[C@@H](C)CCCCO[C@@H]1CN(C)C(=O)c1ccccc1	-35	1	-13	0	-5	0
COC(=O)[C@H](Cc1ccccc1)NC(=O)NCc1ccc(C)cc1	8	0	0	0	-7	0
Cc1ccc([N+](=O)[O-])cc1S(=O)(=O)n1ccnc1C	-4	-1	4	43*	18	0
Cc1ccc(S(=O)(=O)N2C[C@]3(O)C[C@@H]4C(=O)N(c5ccccc5)C(=O)[C@@H]4C[C@]3(OC(=O)Nc3cccs3)C2)cc1	6	x	5	43*	-9	0
CCCC(=O)Nc1ccc2c(c1)C(=O)N(C)C[C@H](OC)[C@H](C)CN(C(=O)c1ccccc1F)[C@H](C)CO2	-11	-7	1	0	3	0
COc1ccc(Nc2n[nH]c(N)c2C(N)=O)cc1	0	0	8	0	7	28*
O=C(Cn1cnc2c(nnn2Cc2ccc(F)cc2)c1=O)NC1CCCC1	141*	x	0	x	x	x
C[C@@H]1CCCCO[C@@H](CN(C)C(=O)Nc2ccc3c(c2)OCO3)[C@H](C)CN([C@@H](C)CO)C(=O)c2cc(NS(=O)(=O)c3cn(C)cn3)ccc2O1	x	1	x	0	-1	0
COc1c(Br)cc([N+](=O)[O-])c(OC)c1C(=O)NC(=O)Nc1c(Cl)cccc1Cl	x	-5	3	0	-38*	x
Cc1ccc(NS(=O)(=O)c2ccc(C)c(C(=O)N3CCN(C)CC3)c2)cc1	123*	x	x	x	x	x
O=C(CSc1nccc(=O)[nH]1)N1CCN(c2ccccc2)CC1	x	-1	4	0	25	x
COc1cc(/C=N/N2CCN(Cc3ccc(Cl)cc3)CC2)cc(Br)c1O	4	18*	-8	0	-15	x
SMILES	C2C12 statin	SIRT5 inh	FN deposit inh	FGF22 binding	rRNA inh HTS	E-selectin induc
Cc1ccc(-c2ccc3c(c2)O[C@@H](CN(C)C(=O)C2CCCCC2)[C@@H](C)CN([C@@H](C)CO)S3(=O)=O)cc1	5	x	-16	x	1	0
CCOC(=O)c1sc(NC(=O)CN2CC(C)OC(C)C2)nc1C (centres undefined)	4	-1	-6	0	14	x
O=S(=O)(c1cccc2cccnc12)N1CCN(c2ccccn2)CC1	3	1	-16	43*	-7	x
CCNC(=O)Nc1ccc2c(c1)C(=O)N(C)[C@@H]1CC[C@H](CC(=O)N[C@H](C)c3ccccc3)O[C@@H]1CO2	-12	2	2	0	0	0
C[C@H]1CCCCO[C@H](CN(C)C(=O)Nc2ccccc2)[C@@H](C)CN([C@@H](C)CO)C(=O)c2cc(NS(=O)(=O)c3ccc(F)cc3)ccc2O1	x	x	1	0	-5	0
CCOC(=O)CC(=O)CSc1ncc(C(=O)OCC)c(N)n1	120*	x	x	x	x	x
Cc1ccc(-c2cc(N)n(-c3ccc(C)cc3)n2)cc1	112*	x	x	x	x	x
C[C@H]1CN([C@@H](C)CO)S(=O)(=O)c2ccc(C#Cc3ccncc3)cc2O[C@@H]1CN(C)C(=O)C1CCC1	-2	0	-11	0	-9	-2
Fc1ccc(NC(=S)NCCN2CCOCC2)c(F)c1F	x	1	-9	43*	8	x
COc1ccc(NC(=O)Nc2ccc3c(c2)[C@@H]2C[C@@H](CC(=O)N4CCCCC4)O[C@H](CO)[C@@H]2O3)cc1	-4	-2	1	0	1	0
NS(=O)(=O)c1ccc(NC(=O)COC(=O)CCC2CCCC2)cc1	5	-4	3	0	10	3
C[C@@H]1CCCCO[C@H](CN(C)Cc2ccc(C(=O)Nc3ccccc3N)cc2)[C@@H](C)CN([C@@H](C)CO)C(=O)c2cc(NS(=O)(=O)c3ccc(Cl)cc3)ccc2O1	x	2	-5	0	0	0
O=C(NCC[C@H]1CC[C@H](NC(=O)Nc2cc(F)ccc2F)[C@@H](CO)O1)Nc1ccc(Cl)cc1	-8	x	6	x	-45	0
C=CCOc1ccc(C[C@H](N)C(=O)NC[C@H]2O[C@@H](n3ccc(N)nc3=O)[C@H](O)[C@@H]2O)cc1	8	x	-8	43*	16	0
CC(C)NC(=O)CN1C(=O)NC(CCc2ccccc2)C1=O (centres undefined)	114*	x	x	x	x	x
CCC(CO)Oc1cc(NC(=O)c2ccc(OC)cc2)c2ncn(C(C)C)c2c1 (centres undefined)	5	3	5	0	-20*	0
O=C(NN1C(=O)C2C(C1=O)C1C=CC2C12CC2)c1cccnc1 (centres undefined)	x	-7	-7	44*	16	x
CN1CCN(C(=O)C[C@@H]2CC[C@@H](NS(=O)(=O)c3cccc(F)c3)[C@@H](CO)O2)CC1	0	-9	7	0	0	0
CN(CC(=O)NC(=O)Nc1ccccc1F)Cc1ccccc1F	0	x	3	0	-11	0
COc1ccc(C(=O)N2CCCC(CCC(=O)NCc3ccc(F)c(F)c3)C2)o1 (centres undefined)	3	2	x	43*	2	x
